Laboratory results from ChEMBL document CHEMBL1781963, “Discovery of novel hepatoselective HMG-CoA reductase inhibitors for treating hypercholesterolemia: a bench-to-bedside case study on tissue selective drug distribution” (Bioorg Med Chem Lett, 2011).

How the values were obtained:
OATP1B1 = target: T1, OATP1B1 (Homo sapiens, UniProt Q9Y6L6); test: Drug uptake by human hepatic OATP1B1 transporter expressed in HEK293 cells at 1 uM relative to wild type HEK293 cells; format: ADME, cell-based; conditions: HEK293 cells expressing human OATP1B1, read-out: FC
T1 sequence (Q9Y6L6 whole entry): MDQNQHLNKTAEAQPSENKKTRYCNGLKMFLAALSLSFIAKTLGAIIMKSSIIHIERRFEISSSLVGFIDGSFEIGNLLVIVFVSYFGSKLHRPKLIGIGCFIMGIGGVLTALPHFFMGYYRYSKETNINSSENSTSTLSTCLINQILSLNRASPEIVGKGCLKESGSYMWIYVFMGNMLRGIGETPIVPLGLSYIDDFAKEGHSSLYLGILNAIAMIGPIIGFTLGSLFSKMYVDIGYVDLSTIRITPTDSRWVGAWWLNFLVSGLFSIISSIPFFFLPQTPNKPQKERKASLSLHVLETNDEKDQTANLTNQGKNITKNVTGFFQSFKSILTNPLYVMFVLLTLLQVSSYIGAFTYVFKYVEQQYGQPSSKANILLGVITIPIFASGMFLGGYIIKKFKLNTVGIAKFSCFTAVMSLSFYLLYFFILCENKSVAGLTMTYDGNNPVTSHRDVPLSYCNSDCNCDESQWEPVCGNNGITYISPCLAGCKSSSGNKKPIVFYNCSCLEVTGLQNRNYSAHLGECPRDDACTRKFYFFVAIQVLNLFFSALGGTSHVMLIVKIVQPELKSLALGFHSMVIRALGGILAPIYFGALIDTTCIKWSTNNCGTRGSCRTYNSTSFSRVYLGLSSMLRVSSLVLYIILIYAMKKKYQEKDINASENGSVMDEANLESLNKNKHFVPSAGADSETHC
How it was run: (§1)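 Individual hepatic OATP transporters were over-expressed in CHO or HEK293 cells: rat rOatp1a1, rOatp1a4 and rOatp1b2, and human hOATP1B1, hOATP1B3 and hOATP2B1. Substrate uptake is expressed as fold difference relative to the wild-type parental line. Rosuvastatin/pravastatin served as positive control and midazolam as negative control in each assay.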

OATP1B3 = target: T2, OATP1B3 (Homo sapiens, UniProt Q9NPD5); test: Drug uptake by human hepatic OATP1B3 transporter expressed in HEK293 cells at 1 uM relative to wild-type HEK293 cells; format: ADME, cell-based; conditions: HEK293 cells expressing human OATP1B3, read-out: FC; how it was run: as §1
T2 sequence (Q9NPD5 whole entry): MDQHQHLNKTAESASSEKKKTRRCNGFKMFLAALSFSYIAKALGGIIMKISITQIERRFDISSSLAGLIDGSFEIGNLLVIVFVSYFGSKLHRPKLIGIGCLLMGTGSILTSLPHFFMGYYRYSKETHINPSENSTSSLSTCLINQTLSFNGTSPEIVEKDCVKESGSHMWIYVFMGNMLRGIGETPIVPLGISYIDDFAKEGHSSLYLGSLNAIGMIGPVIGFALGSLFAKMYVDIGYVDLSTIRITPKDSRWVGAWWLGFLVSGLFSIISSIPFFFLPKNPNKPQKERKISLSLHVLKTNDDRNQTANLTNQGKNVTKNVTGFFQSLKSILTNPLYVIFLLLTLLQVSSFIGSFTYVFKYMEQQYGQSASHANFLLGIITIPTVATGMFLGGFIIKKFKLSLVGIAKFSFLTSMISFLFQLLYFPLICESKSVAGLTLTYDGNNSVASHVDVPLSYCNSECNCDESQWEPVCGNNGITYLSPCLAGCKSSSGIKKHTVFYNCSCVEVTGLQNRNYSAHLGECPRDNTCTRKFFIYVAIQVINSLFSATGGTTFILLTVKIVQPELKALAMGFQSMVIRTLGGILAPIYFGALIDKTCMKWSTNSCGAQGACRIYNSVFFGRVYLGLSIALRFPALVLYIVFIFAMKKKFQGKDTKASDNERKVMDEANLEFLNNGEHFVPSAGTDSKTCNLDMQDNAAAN

OATP1A4 = target: T3, OATP1A4 (Rattus norvegicus, UniProt O35913); test: Drug uptake by rat hepatic OATP1A4 transporters expressed in CHO cells at 10 uM relative to wild type CHO cells; format: ADME, cell-based; conditions: CHO cells expressing rat OATP1A4, read-out: FC; how it was run: as §1
T3 sequence (O35913 whole entry): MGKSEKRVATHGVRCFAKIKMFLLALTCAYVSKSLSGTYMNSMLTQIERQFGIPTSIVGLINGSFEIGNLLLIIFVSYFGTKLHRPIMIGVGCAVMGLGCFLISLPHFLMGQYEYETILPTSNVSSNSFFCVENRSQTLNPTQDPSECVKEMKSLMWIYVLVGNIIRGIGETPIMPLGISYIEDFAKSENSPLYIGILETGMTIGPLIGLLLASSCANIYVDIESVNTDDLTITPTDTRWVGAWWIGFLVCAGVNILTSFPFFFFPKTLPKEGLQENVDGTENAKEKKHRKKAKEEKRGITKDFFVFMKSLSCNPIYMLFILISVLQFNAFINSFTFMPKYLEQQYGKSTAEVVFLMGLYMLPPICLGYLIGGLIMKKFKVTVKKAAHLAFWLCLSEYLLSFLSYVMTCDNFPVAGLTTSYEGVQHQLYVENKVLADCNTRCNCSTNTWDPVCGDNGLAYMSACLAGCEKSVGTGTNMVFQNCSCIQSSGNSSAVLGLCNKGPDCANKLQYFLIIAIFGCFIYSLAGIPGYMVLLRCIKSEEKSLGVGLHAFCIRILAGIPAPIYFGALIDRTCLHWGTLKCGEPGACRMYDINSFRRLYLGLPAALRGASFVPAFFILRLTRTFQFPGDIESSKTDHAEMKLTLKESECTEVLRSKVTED

Hepatocyte [1] = test: Drug uptake in sandwich-cultured rat hepatocytes assessed per mg of protein at 1 uM; format: ADME, cell-based
How it was run: (§2)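 Rat or human hepatocytes were cultured in sandwich configuration with a Matrigel overlay and compound uptake was measured. Active uptake was assessed by inhibition with the pan-OATP inhibitor rifamycin SV. Rosuvastatin/pravastatin served as positive control and midazolam as negative control.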

[2] = Fraction unbound in rat plasma at 0.5 ug/ml; format: ADME, cell-free
How it was run: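 Unbound fraction in rat, dog or human plasma, measured at a drug concentration of 0.5 μg/mL.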

Hepatocyte [3] = test: Drug uptake in sandwich-cultured human hepatocytes assessed per mg of protein at 1 uM in presence of rifamycin SV; format: ADME, cell-based; how it was run: as §2
[4] = Fraction unbound in rat liver at 1 uM; format: ADME, tissue-based
How it was run: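 Unbound fraction in rat liver tissue, measured at 1 μM drug.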

Row | SMILES | uptake ratio at 1 µM (OATP1B1) | uptake ratio at 1 µM (OATP1B3) | uptake ratio at 10 µM (OATP1A4) | Drug uptake (Hepatocyte [1]) [pmol/min/mg] | fraction unbound at 0.5 ug/ml [2] | Drug uptake (Hepatocyte [3]) [%] | fraction unbound at 1 µM [4]
1 | Cc1ncc2n1-c1ccc(Cl)cc1C(c1ccccc1F)=NC2 [MIDAZOLAM] | 0.6 | 0.9 | 0.82 |  |  |  | 
2 | CC[C@H](C)C(=O)O[C@H]1C[C@H](O)C=C2C=C[C@H](C)[C@H](CC[C@@H](O)C[C@@H](O)CC(=O)O)[C@H]21 [PRAVASTATIN] | 73.7 | 13 | 1.8 |  |  |  | 
3 | Cc1ccc(CNC(=O)c2nn(-c3ccc(F)cc3)c(CC[C@@H](O)C[C@@H](O)CC(=O)O)c2C(C)C)cc1 | 21.6 | 11.1 | 3 | 14 | 0.016 | 78 | 0.052
4 | O=C([O-])C[C@H](O)C[C@H](O)CCn1c(-c2ccc(F)cc2)nc(C(=O)NCc2cccc(F)c2)c1C1CC1.[Na+] | 49 | 34.5 | 7.3 | 17 | 0.15 | 97 | 0.23
5 | CC(C)c1nc(N(C)S(C)(=O)=O)nc(-c2ccc(F)cc2)c1/C=C/[C@@H](O)C[C@@H](O)CC(=O)O [ROSUVASTATIN] | 14.4 | 3.7 | 17.3 | 24 | 0.06 | 85 | 0.17
